Assay results taken from ChEMBL document CHEMBL1148743, “C1'-cycloalkyl side chain pharmacophore in tetrahydrocannabinols” (J Med Chem, 2007).

Columns and labels:
[1] = target: Cannabinoid receptor 1 (Rattus norvegicus, UniProt P20272); assay: Displacement of [3H]CP-55940 from CB1 receptor in rat brain synaptosomal membrane; assay type: cell membranes
Outline: (§1)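 Rat forebrain synaptosomal membranes prepared from frozen brains serve as CB1 source. Binding is competition against tritiated CP-55,940, run in 96-well filter format, and IC50 values are taken from displacement. Filters are washed in buffer containing 0.5% BSA and counted by scintillation. Ki is the mean of three independent experiments, each run in duplicate.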

[2] = target: Cannabinoid receptor 2 (Mus musculus, UniProt P47936); assay: Displacement of [3H]CP-55940 from CB2 receptor in mouse spleen membrane; assay type: cell membranes
Sequence of Cannabinoid receptor 2 (P47936 whole entry): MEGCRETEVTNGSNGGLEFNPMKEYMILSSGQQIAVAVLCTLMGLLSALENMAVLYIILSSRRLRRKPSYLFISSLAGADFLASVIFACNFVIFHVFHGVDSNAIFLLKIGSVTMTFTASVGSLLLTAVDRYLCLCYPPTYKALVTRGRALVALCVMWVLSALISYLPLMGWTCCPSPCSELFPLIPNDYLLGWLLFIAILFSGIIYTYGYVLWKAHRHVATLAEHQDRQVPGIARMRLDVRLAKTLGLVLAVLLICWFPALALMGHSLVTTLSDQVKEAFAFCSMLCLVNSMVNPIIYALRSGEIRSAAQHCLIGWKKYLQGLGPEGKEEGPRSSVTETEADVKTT
Outline: as §1, with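 “CB2 sites are measured with” for “Rat forebrain synaptosomal”, “mouse spleen.” for “brains serve as CB1 source.”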

[3] = Selectivity for mouse CB2 receptor over rat CB1 receptor

Sequence of Cannabinoid receptor 1 (P20272 whole entry): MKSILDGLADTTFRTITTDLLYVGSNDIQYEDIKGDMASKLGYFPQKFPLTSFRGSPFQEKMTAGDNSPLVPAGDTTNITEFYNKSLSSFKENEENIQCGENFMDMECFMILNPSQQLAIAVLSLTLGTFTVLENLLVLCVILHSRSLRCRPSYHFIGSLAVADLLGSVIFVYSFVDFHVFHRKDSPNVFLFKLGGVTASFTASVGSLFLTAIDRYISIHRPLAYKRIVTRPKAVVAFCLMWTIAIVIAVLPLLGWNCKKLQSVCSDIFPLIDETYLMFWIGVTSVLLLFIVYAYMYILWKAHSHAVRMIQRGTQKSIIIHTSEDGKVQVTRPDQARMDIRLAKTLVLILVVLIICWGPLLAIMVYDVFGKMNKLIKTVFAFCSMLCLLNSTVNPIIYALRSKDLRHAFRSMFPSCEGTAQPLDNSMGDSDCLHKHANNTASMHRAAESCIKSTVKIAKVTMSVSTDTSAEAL

## CCCCCCCC1(c2cc(O)c3c(c2)OC(C)(C)[C@@H]2CC=C(C)C[C@@H]32)CCCCC1
[1]
  Ki: 13.6 nM
[2]
  Ki: 143 nM

## CCCCCCC1(c2cc(O)c3c(c2)OC(C)(C)[C@@H]2CC=C(C)C[C@@H]32)CCCCC1
[1]
  Ki: 18.4 nM
[2]
  Ki: 23.5 nM

## CCCCCCC1(c2cc(O)c3c(c2)OC(C)(C)[C@@H]2CC=C(C)C[C@@H]32)CCC1
[1]
  Ki: 1.5 nM
[3]
  Selectivity ratio: 8
[2]
  Ki: 11.5 nM

## CCCCCCCC1(c2cc(O)c3c(c2)OC(C)(C)[C@@H]2CC=C(C)C[C@@H]32)CC1 (relative stereo)
[1]
  Ki: 0.48 nM
[2]
  Ki: 4.2 nM

## CCCC/C=C\C1(c2cc(O)c3c(c2)OC(C)(C)[C@@H]2CC=C(C)C[C@@H]32)CCCC1 (relative stereo)
[1]
  Ki: 0.72 nM
[2]
  Ki: 1.8 nM

## CCCC/C=C\C1(c2cc(O)c3c(c2)OC(C)(C)[C@@H]2CC=C(C)C[C@@H]32)CCCCC1
[1]
  Ki: 3.9 nM
[2]
  Ki: 4.9 nM

## CCCCCCCc1cc(O)c2c(c1)OC(C)(C)[C@@H]1CC=C(C)C[C@@H]21
[1]
  Ki: 8.8 nM
[2]
  Ki: 20.8 nM

## CCCCCCCC1(c2cc(O)c3c(c2)OC(C)(C)[C@@H]2CC=C(C)C[C@@H]32)CCCC1
[1]
  Ki: 9.9 nM
[2]
  Ki: 45.5 nM

## CCCC/C=C\C1(c2cc(O)c3c(c2)OC(C)(C)[C@@H]2CC=C(C)C[C@@H]32)CC1
[1]
  Ki: 1.5 nM
[2]
  Ki: 1.7 nM

## CCCC/C=C\C1(c2cc(O)c3c(c2)OC(C)(C)[C@@H]2CC=C(C)C[C@@H]32)CCC1
[1]
  Ki: 0.93 nM
[2]
  Ki: 1.2 nM

## CCCCCCCC1(c2cc(O)c3c(c2)OC(C)(C)[C@@H]2CC=C(C)C[C@@H]32)CCC1
[1]
  Ki: 2.7 nM
[3]
  Selectivity ratio: 20
[2]
  Ki: 52.3 nM
